ChEMBL document CHEMBL1138430, “Novel tetrahydroisoquinolines are histamine H3 antagonists and serotonin reuptake inhibitors” (Bioorg Med Chem Lett, 2007)

What was measured:
[1] = molecular target: Sodium-dependent serotonin transporter (Rattus norvegicus, UniProt P31652); assay: Binding affinity at rat SERT
[2] = molecular target: Sodium-dependent serotonin transporter (Homo sapiens, UniProt P31645); assay: Binding affinity at human SERT
[3] = molecular target: T1, Histamine H3 receptor (Homo sapiens, UniProt Q9Y5N1); assay: Binding affinity at human histamine H3 receptor
[4] = molecular target: T1, Histamine H3 receptor; assay: Antagonist activity at human histamine H3 receptor; format: functional; settings: read-out: pA2 (converted)
[5] = test system: Voltage-gated potassium channel; assay: Binding affinity for potassium channel at 1 uM; format: protein assay; settings: human
[6] = test system: Voltage-gated calcium channel; assay: Binding affinity for calcium channel at 1 uM; format: protein-complex assay; settings: human
[7] = molecular target: Sodium-dependent noradrenaline transporter (Homo sapiens, UniProt P23975); assay: Inhibition of [3H]nisoxetine uptake in human NET expressed in MDCK cells; format: cell-based
[8] = molecular target: Sodium-dependent dopamine transporter (Homo sapiens, UniProt Q01959); assay: Inhibition of [3H]WIN-uptake in human DAT expressed in CHO cells; format: cell-based
Procedure, shortened: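 Human DAT expressed in CHO cells; membranes were incubated on ice for 2 h with 10.9 nM [3H]-WIN 35,428, then harvested by rapid filtration. Nonspecific binding was defined with GBR-12909. Ki values are means of at least three experiments run in triplicate, with SEM.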

[9] = Plasma clearance in po and iv dosed rat; format: ADME, organism-based
[10] = (§1) Volume of distribution at steady state in po and iv dosed rat; format: ADME, organism-based; settings: in vivo, read-out: Vdss
[11] = (§2) Half life in po and iv dosed rat; format: ADME, organism-based; settings: in vivo
[12] = (§3) Bioavailability in po dosed rat; format: ADME, organism-based; settings: in vivo
[13] = Cmax in rat brain at 10 mg/kg, po; format: ADME, organism-based; design: dose 10 mg/kg, route oral
[14] = species: Rattus norvegicus; assay: Ex vivo receptor occupancy at SERT in rat; format: functional
[15] = species: Rattus norvegicus; assay: Ex vivo receptor occupancy at histamine H3 receptor in rat; format: functional
[16] = test system: Brain; assay: Drug level in rat brain at 0.1 mg/kg; format: ADME, organism-based; design: dose 0.1 mg/kg; settings: in vivo, read-out: Drug uptake
[17] = test system: Rattus norvegicus; assay: as §1; format: ADME, organism-based; settings: in vivo
[18] = test system: Rattus norvegicus; assay: as §2; format: ADME, organism-based; settings: in vivo
[19] = test system: Rattus norvegicus; assay: as §3; format: ADME, organism-based; settings: in vivo

Sodium-dependent serotonin transporter (Rattus norvegicus, UniProt P31652), sequence (P31652 whole entry): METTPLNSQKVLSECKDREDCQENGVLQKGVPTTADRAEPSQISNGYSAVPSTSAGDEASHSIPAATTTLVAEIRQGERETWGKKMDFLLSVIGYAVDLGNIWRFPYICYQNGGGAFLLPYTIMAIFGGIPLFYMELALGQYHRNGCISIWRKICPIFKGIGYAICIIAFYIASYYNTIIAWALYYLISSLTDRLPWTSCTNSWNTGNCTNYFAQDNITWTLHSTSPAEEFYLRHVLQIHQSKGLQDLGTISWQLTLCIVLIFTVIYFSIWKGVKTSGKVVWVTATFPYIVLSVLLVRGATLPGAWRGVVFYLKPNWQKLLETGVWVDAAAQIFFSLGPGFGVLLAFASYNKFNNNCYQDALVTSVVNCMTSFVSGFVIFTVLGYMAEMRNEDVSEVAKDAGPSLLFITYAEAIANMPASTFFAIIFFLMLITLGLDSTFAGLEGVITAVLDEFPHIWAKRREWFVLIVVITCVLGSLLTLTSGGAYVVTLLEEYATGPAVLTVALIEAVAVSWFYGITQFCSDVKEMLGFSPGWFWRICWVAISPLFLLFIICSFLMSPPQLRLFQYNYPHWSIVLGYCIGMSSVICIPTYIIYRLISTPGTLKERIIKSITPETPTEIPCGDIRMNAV
Sodium-dependent serotonin transporter (Homo sapiens, UniProt P31645), sequence (P31645 whole entry): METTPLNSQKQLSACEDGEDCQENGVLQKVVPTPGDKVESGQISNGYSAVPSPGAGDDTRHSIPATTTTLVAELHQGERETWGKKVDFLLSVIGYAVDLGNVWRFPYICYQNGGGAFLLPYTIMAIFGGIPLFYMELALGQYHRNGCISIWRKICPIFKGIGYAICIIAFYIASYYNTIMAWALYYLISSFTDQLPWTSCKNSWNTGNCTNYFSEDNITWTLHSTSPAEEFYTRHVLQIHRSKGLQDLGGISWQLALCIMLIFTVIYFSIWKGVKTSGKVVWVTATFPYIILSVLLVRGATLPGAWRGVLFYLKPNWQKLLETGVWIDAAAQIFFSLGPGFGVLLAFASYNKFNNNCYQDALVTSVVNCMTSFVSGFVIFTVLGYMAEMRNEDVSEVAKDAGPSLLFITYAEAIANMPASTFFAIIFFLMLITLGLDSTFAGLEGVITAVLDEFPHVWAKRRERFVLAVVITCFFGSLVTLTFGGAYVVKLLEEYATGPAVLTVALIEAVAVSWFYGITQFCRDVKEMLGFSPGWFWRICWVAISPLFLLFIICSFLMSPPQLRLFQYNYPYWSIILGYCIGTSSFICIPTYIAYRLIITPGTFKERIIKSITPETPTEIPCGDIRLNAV
T1 sequence (Q9Y5N1 whole entry): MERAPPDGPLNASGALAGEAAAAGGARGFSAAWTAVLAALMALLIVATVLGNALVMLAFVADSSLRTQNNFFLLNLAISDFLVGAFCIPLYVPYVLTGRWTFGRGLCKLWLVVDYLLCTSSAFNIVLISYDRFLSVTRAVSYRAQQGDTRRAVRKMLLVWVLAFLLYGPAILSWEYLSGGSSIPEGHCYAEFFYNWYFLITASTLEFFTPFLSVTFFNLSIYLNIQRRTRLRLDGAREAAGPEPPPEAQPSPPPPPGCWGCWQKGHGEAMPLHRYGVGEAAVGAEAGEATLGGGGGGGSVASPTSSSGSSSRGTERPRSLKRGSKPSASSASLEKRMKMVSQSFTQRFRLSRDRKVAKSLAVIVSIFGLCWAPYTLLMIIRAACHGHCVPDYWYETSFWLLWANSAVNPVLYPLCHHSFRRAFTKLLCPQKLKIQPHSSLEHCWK
Sodium-dependent dopamine transporter, sequence (Q01959 whole entry): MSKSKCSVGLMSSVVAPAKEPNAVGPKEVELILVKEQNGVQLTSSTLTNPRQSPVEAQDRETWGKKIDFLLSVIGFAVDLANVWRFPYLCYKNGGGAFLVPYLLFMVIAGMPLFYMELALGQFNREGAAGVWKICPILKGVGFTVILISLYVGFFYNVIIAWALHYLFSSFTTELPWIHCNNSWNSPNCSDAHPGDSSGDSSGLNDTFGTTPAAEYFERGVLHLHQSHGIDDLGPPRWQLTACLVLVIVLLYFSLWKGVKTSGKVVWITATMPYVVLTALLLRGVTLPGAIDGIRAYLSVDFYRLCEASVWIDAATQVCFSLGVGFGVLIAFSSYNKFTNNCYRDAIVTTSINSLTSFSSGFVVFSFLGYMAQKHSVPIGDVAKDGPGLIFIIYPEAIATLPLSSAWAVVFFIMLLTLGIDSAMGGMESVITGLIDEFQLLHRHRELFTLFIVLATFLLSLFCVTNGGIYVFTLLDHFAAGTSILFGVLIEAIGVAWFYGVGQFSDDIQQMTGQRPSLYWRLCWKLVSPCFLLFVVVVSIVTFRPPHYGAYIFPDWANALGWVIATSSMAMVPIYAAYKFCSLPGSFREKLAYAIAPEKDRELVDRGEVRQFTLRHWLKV
Sodium-dependent noradrenaline transporter, sequence (P23975 whole entry): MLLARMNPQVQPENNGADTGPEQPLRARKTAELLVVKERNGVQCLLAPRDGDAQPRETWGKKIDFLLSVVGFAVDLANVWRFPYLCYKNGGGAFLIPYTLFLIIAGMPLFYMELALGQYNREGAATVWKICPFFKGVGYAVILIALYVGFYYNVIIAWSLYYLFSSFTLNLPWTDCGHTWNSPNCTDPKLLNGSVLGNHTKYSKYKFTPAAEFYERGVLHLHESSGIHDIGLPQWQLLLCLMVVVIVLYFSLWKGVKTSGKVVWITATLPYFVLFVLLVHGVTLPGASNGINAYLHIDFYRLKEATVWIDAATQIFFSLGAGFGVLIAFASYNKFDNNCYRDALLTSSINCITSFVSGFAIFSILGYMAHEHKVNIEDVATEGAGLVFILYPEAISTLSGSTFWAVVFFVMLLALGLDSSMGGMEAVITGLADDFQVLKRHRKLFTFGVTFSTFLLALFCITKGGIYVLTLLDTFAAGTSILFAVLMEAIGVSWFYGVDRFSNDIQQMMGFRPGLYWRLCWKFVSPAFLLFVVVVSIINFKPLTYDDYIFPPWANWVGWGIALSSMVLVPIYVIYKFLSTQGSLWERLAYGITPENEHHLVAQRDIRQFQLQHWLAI

Row | Ki [1] [nM] | Ki [2] [nM] | Ki [3] [nM] | Kb [4] [nM] | SMILES | also measured
1 | 5.3 | 5.7 | 9.7 | 6.17 | COc1ccc(C2CN(C)Cc3cc(OCCCN4CCC(F)CC4)ccc32)cc1Cl (stereo unspecified) | 
2 | 4.4 | 13 | 8.3 |  | Cc1ccc(C2CN(C)Cc3cc(OCCCN4CCC(F)CC4)ccc32)cc1 (stereo unspecified) | 
3 | 2 |  |  |  | CSc1ccc(C2CN(C)Cc3cc(OCCCN4CCC(F)CC4)ccc32)cc1 (racemic) | Activity [5]: Not Active; Activity [6]: Not Active; Ki [7]: 118 nM; Ki [8]: 46 nM; clearance [9]: 18.5 mL/min/kg; Vd [10]: 9.6 L/kg; half-life [11]: 9.9 h; bioavailability [12]: 21%; Cmax [13]: 2400 nM; ED50 [14]: 0.1 mg/kg; ED50 [15]: 0.05 mg/kg; concentration [16]: 130 nM
4 | 17 | 18 | 5.6 |  | CN1Cc2cc(OCCCN3CCC(F)CC3)ccc2C(c2ccccc2Cl)C1 (stereo unspecified) | 
5 | 7.8 | 16 | 3.5 | 1.41 | CN1Cc2cc(OCCCN3CCC(F)CC3)ccc2C(c2ccc(C#N)cc2)C1 (stereo unspecified) | 
6 | 1.7 | 2.7 |  |  | COc1ccc(C2CN(C)Cc3cc(OCCCN4CCC(F)CC4)ccc32)cc1 (racemic) | Vdss [17]: 19.9 L/kg; t1/2 [18]: 16 h; F [19]: 6%; Cmax [13]: 1500 nM
7 | 5 | 4.2 |  |  | CSc1ccc(C2CN(C)Cc3cc(OCCCN4CCC(F)CC4)ccc32)cc1 (stereo in doubt; (-)/-12p) | 
8 |  | 46 | 3.3 | 0.724 | CN1Cc2cc(OCCCN3CCC(F)CC3)ccc2C(c2ccccc2)C1 (stereo unspecified) | 
9 | 2.7 | 4.7 | 7.3 |  | CCOc1ccc(C2CN(C)Cc3cc(OCCCN4CCC(F)CC4)ccc32)cc1 (stereo unspecified) | clearance [9]: 29.9 mL/min/kg; Vd [10]: 15.5 L/kg; half-life [11]: 10.3 h; bioavailability [12]: 11%
10 | 8.3 | 21 | 31 | 33.1 | CN1Cc2cc(OCCCN3CCC(F)CC3)ccc2C(c2ccc(Cl)c(Cl)c2)C1 (stereo unspecified) | 
11 |  |  | 6.9 | 2.95 | COc1ccc([C@H]2CN(C)Cc3cc(OCCCN4CCOC[C@@H]4C)ccc32)cc1 | 
12 | 16 |  | 8.3 |  | CN1Cc2cc(OCCCN3CCC(F)CC3)ccc2C(c2ccc(Cl)cc2)C1 (stereo unspecified) | 
13 | 22 | 135 |  |  | CN1Cc2cc(OCCCN3CCC(F)CC3)ccc2C(c2ccc(S(C)(=O)=O)cc2)C1 (stereo unspecified) | 
14 | 4.3 | 4.3 | 2 | 0.851 | COc1cccc(C2CN(C)Cc3cc(OCCCN4CCC(F)CC4)ccc32)c1 (stereo unspecified) | 
15 |  |  |  |  | COc1ccc(C2CN(C)Cc3cc(OCCCN4CCC(F)CC4)ccc32)cc1 (stereo in doubt; 12b) | clearance [9]: 32.3 mL/min/kg; Vdss [17]: 5.1 L/kg; half-life [11]: 13.3 h; F [19]: 13%
16 |  | 4.3 | 10 | 4.37 | CN1Cc2cc(OCCCN3CCC(F)CC3)ccc2C(c2ccc(OC(F)F)cc2)C1 (stereo unspecified) | 
17 | 2.3 | 8.8 |  |  | CSc1ccc(C2CN(C)Cc3cc(OCCCN4CCC(F)CC4)ccc32)cc1 (stereo in doubt; 12o) | 
18 | 36 | 34 | 46 |  | CN1Cc2cc(OCCCN3CCC(F)CC3)ccc2C(c2ccc(SC(F)(F)F)cc2)C1 (stereo unspecified) | 
19 |  | 24 |  | 1.38 | CN1Cc2cc(OCCCN3CCC(F)CC3)ccc2C(c2cccc(Cl)c2)C1 (stereo unspecified) | 
20 | 14 | 8.6 | 18 |  | CN1Cc2cc(OCCCN3CCC(F)CC3)ccc2C(c2ccc(C(F)(F)F)cc2)C1 (stereo unspecified) | 
21 |  |  |  | 2.29 | COc1ccc(C2CN(C)Cc3cc(OCCCN4CCOCC4)ccc32)cc1 (stereo unspecified) | 
22 | 4.5 | 9.3 |  |  | COc1ccc(C2CN(C)Cc3cc(OCCCN4CCC(F)CC4)ccc32)cc1 (single isomer, unassigned; (-)) | 
23 | 30 | 15 | 11 |  | CN1Cc2cc(OCCCN3CCC(F)CC3)ccc2C(c2cccc(C(F)(F)F)c2)C1 (stereo unspecified) | 

Row | SMILES | Ki [1] [nM] | Ki [2] [nM] | Ki [3] [nM] | Kb [4] [nM] | also measured
24 | CN1Cc2cc(OCCCN3CCC(F)CC3)ccc2C(c2cc(Cl)ccc2Cl)C1 (stereo unspecified) | 120 | 107 | 9.3 | 4.57 | 
